Results from different studies.
Compare with care: the assays were run in different laboratories.
Target: Tyrosine-protein kinase Fgr (FGR, Homo sapiens, UniProt P09769)

The remaining activity of `CCN(CC)c1ccc(C2=NNC(=O)CC2C)cc1[N+](=O)[O-]` (stereo not shown) is reported as 85% (enzyme activity, inhibitor; 10 µM).
For `O=C(Nc1cnn(-c2csc(C(=O)NC3COC3)c2)c1)Nc1ccccc1Cl`, the remaining activity was 90% (enzyme activity, inhibitor; 5 µM).
With `Cn1c2c(c3ccc(Cl)c(Cl)c31)C(C#N)C1(CCNCC1)NC2=O` (racemic) the ΔTm was 0.1 °C (thermal stability, DSF; 10 µM).
`COc1cc(Cl)c(C(=O)N[C@@H](CN[C@H]2CC[C@@H](N)CC2)Cc2ccc(C#N)cc2)cc1-c1ccc(CN[C@H](C)c2ccc(C)cc2)o1` gave a remaining activity of 87% (enzyme activity, inhibitor; 1 µM).
For `CNC(=O)c1cc2c(Oc3ccc(NC(=O)C4(C(=O)Nc5ccc(F)cc5)CC4)cc3)ccnc2cc1OC`, the inhibition was 79% (enzyme activity, inhibitor, radiometric; 1 µM).
`Cn1c2c(c3ccc(Cl)c(Cl)c31)C(C#N)C1(CCCC1)NC2=O` (stereo not shown) gave a ΔTm of -0.2 °C (thermal stability, DSF; 10 µM).
`CCN(CC)CCNC(=O)c1c(C)[nH]c(/C=C2\C(=O)Nc3ccc(F)cc32)c1C` gave an inhibition of 97% (enzyme activity, inhibitor; 10 µM).
With `CC(C)(O)c1cncc(-c2nc3ccc(F)cc3n2C2CC2)c1` the remaining binding was 100% (cell-free assay, competition with immobilised ligand; 1 µM).
`COc1cc2ncnc(Nc3ccc(Oc4ccccc4)cc3C)c2cc1OC` gave an inhibition of 98% (enzyme activity, inhibitor; 1 µM).
`O=C(O)c1cc(-c2ccc(C3CCNCC3)cc2)c2ccc(-c3ccc(C(F)(F)F)cc3)cc2c1` gave a remaining binding of 100% (cell-free assay, competition with immobilised ligand; 1 µM).
The ΔTm of `CN1CCC2(CC1)NC(=O)c1c(c3ccc(Cl)c(Cl)c3n1C)C2C#N` (racemic) is reported as 0.1 °C (thermal stability, DSF; 10 µM).
The remaining binding of `C[C@H](NC(=O)c1cnc2n1[C@](C)(Cc1ccc(C#N)cc1)C(=O)N2c1cc(Cl)c(F)c(Cl)c1)C(=O)NC1(c2ccccn2)CC1` is reported as 100% (cell-free assay, competition with immobilised ligand; 1 µM).
`Cn1c2c(c3ccc(Cl)c(Cl)c31)C(C#N)C(C)(C)NC2=O` (stereo not shown) has a ΔTm of 0.1 °C (thermal stability, DSF; 10 µM).
The remaining signal of `Cc1ccc(NC(=O)c2ccc(CN3CCN(C)CC3)cc2)cc1Nc1nc(-c2cccnc2)cs1` is reported as 43.6% (cell-free assay; 0.5 µM).
`FC(F)(F)c1ccc2c(c1)nc(-c1cccnc1)n2C1CC1` gave a remaining binding of 100% (cell-free assay, competition with immobilised ligand; 1 µM).
`CCCOc1ccc(OC)c(F)c1C(=O)c1ccc(C(=O)N[C@@H]2CNC[C@H]2NC(=O)c2ccc3[nH]ncc3c2)cc1` has a remaining activity of 65% (enzyme activity, inhibitor; 10 µM).
The remaining binding of `CS(=O)(=O)c1cc(C2(NC(=O)c3cncc4c3cnn4-c3ccc(F)cc3)CC2)ccn1` is reported as 100% (cell-free assay, competition with immobilised ligand; 1 µM).
For `Cn1c2c(Cl)c(Cl)ccc2c2cc(N)[nH]c(=O)c21`, the ΔTm was 0 °C (thermal stability, DSF; 10 µM).
The remaining activity of `CC(C)(C)c1nc(-c2cccc(NS(=O)(=O)c3c(F)cccc3F)c2F)c(-c2ccnc(N)n2)s1` is reported as 60% (enzyme activity, inhibitor, radiometric; 1 µM).
For `N#CCCc1ccc2c(c1)-c1[nH]c3ccc([N+](=O)[O-])cc3c1CC(=O)N2`, the remaining signal was 31% (cell-free assay; 0.5 µM).
`CNC(=O)c1ccc(Nc2ncc(C(F)(F)F)c(NCc3nccnc3N(C)S(C)(=O)=O)n2)cc1` gave a remaining binding of 81% (cell-free assay, competition with immobilised ligand; 0.1 µM).
`CNC(=O)c1cc(Oc2ccc(NC(=O)Nc3ccc(Cl)c(C(F)(F)F)c3)cc2)ccn1` gave an inhibition of 10% (enzyme activity, inhibitor; 0.3 µM).
`CN(C)C(=O)Cn1cc(-c2nc(C3(c4ccc(-c5cnc(N)nc5)cc4)CC3)no2)cn1` has a remaining binding of 100% (cell-free assay, competition with immobilised ligand; 1 µM).
For `O=C1NC(=O)c2cc(Nc3ccc(F)cc3)c(Nc3ccc(F)cc3)cc21`, the remaining signal was 96.3% (cell-free assay; 0.5 µM).
For `CC1(C)NC(=O)c2[nH]c3c(Cl)c(Cl)ccc3c2C1C#N` (stereo not shown), the ΔTm was 0.2 °C (thermal stability, DSF; 10 µM).
`CN(c1nccc(-c2cnn3ncccc23)n1)C1CC1` has a remaining signal of 100% (cell-free assay; 1 µM).
With `CC(C)CC(=O)N1CCc2nc(-c3ccc(Br)cc3)nc(N(C)Cc3ccccc3)c2C1` the remaining binding was 99% (cell-free assay, competition with immobilised ligand; 0.1 µM).
The remaining activity of `Cc1sc(C(=O)NC2COC2)cc1-n1cc(NC(=O)Nc2c(F)cccc2Cl)cn1` is reported as 80.2% (enzyme activity, inhibitor; 10 µM).
